# UBC13 inh: human UBC13 polyubiquitination inhibition | P61088 | UBC13 polyubiquitin chain formation, TR-FRET | inhibition, % at 20 µM | 330,000 compounds, 0.47% hits | AID 485273; in the data active = inhibition above about 45%, passing the limit was not always enough
# MEKK2wt PB1 HTS: raises or lowers MEK5 binding to wildtype human MEKK2 PB1 domain; bead flow cytometry, Alexa488-MEK5 binding to MEKK2 WT; actives lie on both sides; AID 1531; 290,000 compounds, 1.1% hits; binding response (% of control), % at 10 µM; Q9Y2U5; in the data active = binding response below about 67% or above about 130%
# Apaf-1 inh: human Apaf-1 inhibition; O14727; reconstituted apoptosome caspase-3 activity, DEVD-Rh110 fluorescence; inhibition, % at 20 µM; 330,000 compounds, 0.71% hits; active = inhibition of at least 40% at 20 µM;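 also: plate controls were DMSO wells for no effect and DEVD-CHO caspase inhibitor wells for full effect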
#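 detection = Rh110 fluorescence intensity | test system = biochemical Apaf-1 apoptosome reconstitution | also added = cytochrome c and DEVD-Rh110 substrate | schedule = 30 min plus 50 min, RT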
# UCH37 DUB inh: human UCH37 deubiquitinating enzyme inhibition; 330,000 compounds, 0.33% hits; AID 588478; purified proteasome/UCH37, Ub-AMC cleavage fluorescence; inhibition, % (no concentration beside the values);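 active = mean inhibition over replicate wells above about 20%, limit read from the data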;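 also: 0% = compound-free wells with enzyme and 100% = wells lacking proteasome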
#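 system = Proteasome-associated human UCH37 deubiquitinase | amount = 0.15 nM proteasome as dispensed | medium = pH 7.4 Tris-HCl (50 mM) with ovalbumin, ATP-MgCl2, DTT | incubation = 30 min preincubation with enzyme, 25 min cleavage at room temperature | detection = AMC fluorescence 355/460 nm | read-out basis = percent inhibition | controls = no-proteasome and no-compound wells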
# MEKK2mut PB1 HTS: signal of MEK5 binding to mutant human MEKK2 PB1 domain; 290,000 compounds, 0.35% hits; bead flow cytometry, Alexa488-MEK5 binding to MEKK2 mutant; percent response, % at 10 µM; AID 1530; in the data active = percent response above about 24%, passing the limit was not always enough
# MEKK3 PB1 HTS: raises or lowers MEK5 binding to the human MEKK3 PB1 domain. bead-based flow cytometry, Alexa488-MEK5 binding to MEKK3; actives lie on both sides; 0 = blocked by unlabeled MEK5, 100 = vehicle. binding response (% of control), % at 10 µM. 290,000 compounds, 1.4% hits. Q99759. AID 1529;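 active = binding response more than 3 SD above or below the average of its plate-row segment, actives on both sides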;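 also: Alexa488 bead fluorescence after subtracting the streptavidin-only scavenger bead signal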
# MEKK2wt confirm: raises or lowers MEK5 binding to wildtype human MEKK2, retest; shares compounds with MEKK3 PB1 HTS; binding response (% of control), % at 10 µM; bead flow cytometry, Alexa488-MEK5 binding to MEKK2 WT; actives lie on both sides; 5,900 compounds, 2.4% hits; AID 1892; in the data active = binding response below about 16% or above about 210%; inactive = in between
# MEKK2mut-MEK5: signal of MEK5 binding to mutant human MEKK2, retest; shares compounds with MEKK3 PB1 HTS; AID 1893; percent response, % at 10 µM; 5,900 compounds, 2% hits; bead flow cytometry, Alexa488-MEK5 binding to MEKK2 mutant; in the data active = percent response mostly above about 71%, no sharp cut-off; inactive = mostly below about 38%;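 also: higher means compound restores mutant binding toward wildtype level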
# MEKK3 confirm: confirmation of inhibitors of MEK5 binding to human MEKK3 | binding response (% of control), % at 10 µM | shares compounds with MEKK3 PB1 HTS | 5,900 compounds, 1.8% hits | bead flow cytometry, Alexa488-MEK5 binding to MEKK3; active compounds read low;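 active = binding response below 72% of control, or above a set upper limit, though filed actives all read lower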;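 also: 100% = DMSO only wells and 0% = binding blocked by excess unlabeled MEK5; lower values mean stronger disruption of MEK5 binding to MEKK3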
# The depositor's hits bear a star; nt = no result given; [ ] = another dose, or the depositor's remark. This is a sample that favours compounds with a hit; in the whole collection about 3% have one here.
SMILES,UBC13 inh,MEKK2wt PB1 HTS,Apaf-1 inh,UCH37 DUB inh,MEKK2mut PB1 HTS,MEKK3 PB1 HTS,MEKK2wt confirm,MEKK2mut-MEK5,MEKK3 confirm
C/C(=N\NC(=O)c1cccc(S(=O)(=O)N2CCOCC2)c1)c1ccc(OCC(=O)N(C)C)cc1,-14.6,nt,-7.9,nt,nt,nt,nt,nt,nt
COc1cc(Cl)c(C)cc1NC(=O)c1cc(S(=O)(=O)N(C)C)ccc1N1CCCC1,1.9,104.0,17.6,0.8,1.0,148.0*,102.0,-2.0,103.0
CC1CCCN(CCOCCOc2ccc(Cl)cc2Br)C1 (centres undefined),7.6,120.0,7.9,5.7,7.0,87.0,nt,nt,nt
C=CCN1C(=O)C(CC(=O)Nc2ccc(OCCC)cc2)N(CCCN2CCN(Cc3ccccc3)CC2)C1=S (centres undefined),9.4,183.0*,18.0,2.9,42.0,111.0,148.0,22.0,110.0
O=C(/C=C/c1ccco1)Nc1ccc(-c2nc3ccccc3[nH]2)cc1,nt,47.0*[inhibitor],nt,-12.2,-5.0,35.0*[inhibitor],76.0,-18.0,79.0
Cc1cc(N/N=C/c2cccc(F)c2)nc(NCc2ccccc2)n1,8.9,140.0*,7.8,nt,25.0,96.0,138.0,26.0,106.0
COc1cc(O)c(C(CC(=O)N2CCCCC2)c2ccc3c(c2)OCO3)c(OC)c1 (centres undefined),6.5,140.0*,7.8,0.4,4.0,122.0,102.0,-1.0,103.0
COc1ccc(CN2CCC(C(N)=O)CC2)cc1OCc1ccccc1,-1.4,107.0,-0.4,1.7,0.0,103.0,nt,nt,nt
CN1C/C(=C/c2cccnc2)C(=O)/C(=C/c2cccnc2)C1,nt,100.0,nt,6.6,-1.0,59.0*[inhibitor],99.0,-4.0,103.0
CCN(CC)S(=O)(=O)c1ccc2c(c1)c(=O)c(C(=O)NCc1ccco1)cn2C,3.3,123.0,-7.3,3.7,13.0,135.0*,102.0,-6.0,100.0
COc1ccccc1CNC(=O)CN1C(=O)NC(C)(c2ccc(C(C)(C)C)cc2)C1=O (centres undefined),3.6,99.0,24.5,-1.9,4.0,100.0,nt,nt,nt
CCO/N=C/C1=C(O)C(C(=O)OC)C(C)(C)CC1=O (centres undefined),1.1,86.0,-19.7,nt,-13.0,88.0,nt,nt,nt
O=C(NC1CCCCC1)NC1CCN(CC(=O)N2CCOCC2)CC1,-7.4,2.0*[inhibitor],6.0,2.1,-15.0,2.0*[inhibitor],101.0,-1.0,103.0
COc1ccc(OC)c(S(=O)(=O)n2nc(C)cc2C)c1,-0.7,125.0,-37.9,1.2,7.0,135.0*,95.0,-1.0,101.0
Cc1ccccc1NN=Cc1ccc(N2CCOCC2)cc1,nt,nt,nt,-2.5,nt,nt,nt,nt,nt
CN1CCN(S(=O)(=O)c2ccc(NC(=O)c3ccc(Br)s3)cc2)CC1,4.8,138.0*,10.3,1.3,13.0,114.0,118.0,15.0,109.0
COCCNC(=O)c1c(NC(=O)c2nc(SC)ncc2Cl)sc2c1CCCC2,-2.5,82.0,-6.0,3.2,-10.0,82.0*[inhibitor],106.0,4.0,104.0
CCN(C(=O)COC(=O)c1cnc(C)cn1)C1CCCCC1,-5.1,2.0*[inhibitor],-14.1,7.4,-17.0,1.0*[inhibitor],99.0,-5.0,99.0
CCOc1ccc(/C(O)=C2\C(=O)C(=O)N(c3cc(C)on3)C2c2ccccc2OC)cc1 (centres undefined),-22.1,2.0*[inhibitor],10.3,8.4,-31.0,2.0*[inhibitor],110.0,8.0,107.0
O=C(Cn1cc[n+](CC(=O)c2ccc(Cl)cc2Cl)c1)c1ccc(Cl)cc1Cl,35.0,174.0*,19.7,6.6,39.0,109.0,153.0,24.0,108.0
CC1CC(C)CN(CCOCCSc2ccccc2)C1 (centres undefined),9.6,111.0,7.2,-1.3,12.0,95.0,nt,nt,nt
Cc1cc(C)nc(NC(=O)/C=C/c2ccccc2Cl)n1,-0.5,98.0,6.0,1.2,2.0,101.0,nt,nt,nt
COc1cc2[nH]c(=O)n(CCCC(=O)N3CC=C(c4ccccc4)CC3)c(=O)c2cc1OC,-3.1,120.0,23.6,-9.1,10.0,127.0*,105.0,4.0,104.0
OCCCn1c(CCCNc2nc(-c3cccc(Br)c3)cs2)nc2cc(Cl)c(N3CCCCC3)cc21,3.7,100.0,13.1,-0.8,-3.0,104.0,nt,nt,nt
CCCCn1c(N)c(N(CCOC)C(=O)C2CCN(S(=O)(=O)c3ccc(C)cc3C)CC2)c(=O)[nH]c1=O,-6.6,nt,8.0,-1.5,nt,nt,nt,nt,nt
SMILES,UBC13 inh,MEKK2wt PB1 HTS,Apaf-1 inh,UCH37 DUB inh,MEKK2mut PB1 HTS,MEKK3 PB1 HTS,MEKK2wt confirm,MEKK2mut-MEK5,MEKK3 confirm
CCOc1ccc(Cn2c3ccc(OC)cc3c3nc4ccccc4nc32)cc1,nt,96.0,nt,4.7,-1.0,97.0,nt,nt,nt
Cc1cc(Cl)ccc1OCC(=O)NC(=S)Nc1ccccc1N1CCOCC1,-8.2,102.0,0.9,1.0,-1.0,148.0*,97.0,-2.0,103.0
CCc1ccc2c(CN3CCN(S(=O)(=O)c4cccs4)CC3)cc(=O)oc2c1,6.3,100.0,22.7,0.3,1.0,135.0*,92.0,-8.0,98.0
O=C1CS/C(=N/N=C/c2c[nH]c3ccccc23)N1,-7.0,93.0,-15.6,nt,-5.0,98.0,nt,nt,nt
CC1(c2ccc([N+](=O)[O-])cc2)NC(=O)N(CC(=O)Nc2ccc(N3CCCCC3)cc2)C1=O (centres undefined),9.0,nt,32.7,0.8,nt,nt,nt,nt,nt
CC1CCN(C(=O)CSc2nc3ccccc3c(=O)[nH]2)CC1,-4.7,88.0,-11.6,-0.2,-11.0,100.0,nt,nt,nt
CCN(CC)CCN(C(=O)c1ccc2c(c1)CCCC2)c1nc2ccc(F)cc2s1,2.7,154.0*,-3.2,6.0,8.0,108.0,136.0,10.0,105.0
O=C1C(Cl)=C(N2CCN(c3ccccc3[N+](=O)[O-])CC2)C(=O)c2ccccc21,nt,93.0,nt,10.4,-4.0,91.0,nt,nt,nt
OCCN(CCO)CC(O)COc1ccc(C23CC4CC(CC(C4)C2)C3)cc1 (centres undefined),nt,122.0,nt,5.7,3.0,132.0*,140.0,15.0,107.0
CCCn1nnnc1NCc1ccccc1OCC,1.9,113.0,2.2,nt,12.0,108.0,nt,nt,nt
O=C(Nc1nc2ccccc2[nH]1)c1ccccc1,-1.4,21.0*[inhibitor],5.8,-2.0,-23.0,13.0*[inhibitor],103.0,1.0,102.0
COc1ccc2oc(=O)c(C(=O)NCC3CCCO3)cc2c1 (centres undefined),11.4,94.0,-1.8,-425.8,-7.0,82.0*[inhibitor],101.0,-6.0,98.0

# Screening results as filed in PubChem.
